Measurements published in ChEMBL document CHEMBL4513216, “Probing the Open Global Health Chemical Diversity Library for Multistage-Active Starting Points for Next-Generation Antimalarials” (ACS Infect Dis, 2020).

Test: Toxicity liver stage against HepG2, at 10uM
Type: cell-based
Set-up: test concentration 10 uM, cell line HepG2-A16-CD81EGFP
Conditions: human, HepG2-A16-CD81EGFP cells; read-out: INHIBITION
Procedure, shortened: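 Uninfected HepG2-A16-CD81EGFP cells, 3 × 10^3 per well, 1536-well, plated on prespotted compound at 10 μM final, parasite-free screening media added to match infected plates; puromycin 10 μM positive, DMSO 0.5% negative; run in parallel with 48 h PbLuc assay at 37 °C, 5% CO2; viability by CellTiter-Glo luminescence, normalized to controls.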

SMILES	cytotoxicity at 10 µM [%]
N#CCc1cccc(C(=O)N2CCN(CC(O)c3ccccc3)CC2)c1 (stereo unspecified)	-10.7
c1ncn(CC2CCCN(Cc3nnc(C4CC4)o3)C2)n1 (stereo unspecified)	-14.5
Cn1cc(NS(=O)(=O)CC2CCCCO2)cn1 (stereo unspecified)	-5.41
COCC(=O)NC[C@]12COC[C@H]1CN(c1ncc(F)cn1)C2	-143
CN1CCN(c2ncc3c(=O)n(-c4cccc(F)c4)c(=O)[nH]c3n2)CC1	-8.85
N#Cc1ccc(C(=O)NCC2(N3CCOCC3)CCCC2)nc1	8.96
NC(=O)CN1CCC(NC(=O)N2CCCC2c2ccncc2)CC1 (stereo unspecified)	10.5
Cc1ccc(F)cc1-n1c(CN(C)S(C)(=O)=O)n[nH]c1=O	2.19
CS(=O)(=O)N1CCC(Oc2cnccn2)CC1	0.097
CCCNc1ncc(CN2CCOC(Cc3cccc(F)c3)C2)cn1 (stereo unspecified)	-8.65
O=C(NC1CCCCC1)N1CCCC1c1nnc2n1CCNC2 (stereo unspecified)	14.4
Cc1ccnc(OC[C@]23COC[C@H]2CN(C(=O)c2ccnn2C)C3)n1	3.16
CN(C)C[C@H]1OC[C@@H]2CCN(S(=O)(=O)c3ccccc3)C[C@@H]21	1.44
Cc1ccc(N2CCCC(N(C)Cc3noc(C4CC4)n3)C2)nn1 (stereo unspecified)	1.6
CN1CCN(C(=O)c2cccs2)Cc2ccccc21	-43.9
Cc1ccc(C)c2c(O)cc(CN[C@H]3CCCCNC3=O)nc12	5.63
Cc1cc(NCc2cc(C)oc2C(F)(F)F)n2nc(C)cc2n1	49.1
CCCn1c(NC(=O)CNC(=O)OCC)nc2ccccc21	-4.41
COc1ccc(CSc2nnc(N)n2C2CC2)cc1Cl	0.00426

SMILES	cytotoxicity at 10 µM [%]
CC(C)CN1CCC2(CCN(CC3CC3)CC2)C1=O	7.37
CC(=O)N1CCC(c2cnc(-c3c(C)nn(C)c3C)cn2)CC1	-33.6
COCC1CCN(C(=O)c2cn(Cc3cccc(C(F)(F)F)c3)nn2)C1 (stereo unspecified)	-0.695
O=C(CCNC(=O)c1ccccc1)Nc1ccncc1	-2.36
O=C(Cc1ccc(F)cc1)NCCNS(=O)(=O)c1ccc(F)c(F)c1	-6.7
CN(C)C(=O)c1ccc(-c2cscn2)cc1	1.53
COCCN1CCC(c2nc3ccc(NC(C)C)cn3n2)CC1	-5.26
Cc1nc(C2CCCN(C(=O)c3sc(C)nc3C)C2)no1 (stereo unspecified)	-1.96
Cc1noc(C)c1CSC1CCCN(c2cnn(C)c2)C1=O (stereo unspecified)	16.8
Cc1cccc(CO[C@@H]2CC[C@H]3[C@H]2OCCN3Cc2cc(C)on2)n1	-3.59
CC(NC(=O)COc1ccc(Cl)cc1Cl)c1nncn1C(C)C (stereo unspecified)	1.67
Oc1cc(C2CCCCN2CC2CC2)nc(-c2ccncc2)n1 (stereo unspecified)	9.77
COc1ccc(CC2CN(C(=O)c3coc(C)n3)CCO2)cc1 (stereo unspecified)	3.8
O=C(C1CC(=O)N(C2CC2)C1)N1CCC(Oc2ccccc2Cl)CC1 (stereo unspecified)	-7.54
Cc1cccc(C(=O)NCc2ccc(OCCN(C)C)cc2)c1C	1.52
COc1c(CNC2CCCOc3ccc(F)cc32)c(C(C)C)nn1C (stereo unspecified)	-5.83
Nc1cc(N2CCCC(CO)(Cc3ccccc3F)C2)nc(N)n1 (stereo unspecified)	12.8
Cc1nc(Nc2nnc(C)s2)cc(C2CCCN2C(C)C)n1 (stereo unspecified)	-23.9
CO[C@@H]1CCN(C(=O)c2ccccn2)[C@H]1Cc1ccccc1	4.89

SMILES	cytotoxicity at 10 µM [%]
FC(F)(F)CCc1ccnc(N2CCN(CCc3ccncc3)CC2)n1	-5.86
O=C(NCCOc1ccc(Cl)cn1)Nc1ccccn1	9.05
COCc1noc(Cn2c(C3CC3)nc3ccccc32)n1	13.2
Cc1ccc(O)c(CN(CCCn2ccnc2)Cc2ccc(C)s2)c1	-25.8
CCn1cnnc1CNC(=O)N1CCN(c2nccs2)CC1	-2.72
COc1ccccc1CNC(=O)N1CCCC(NS(C)(=O)=O)C1 (stereo unspecified)	5.05
Cn1ccnc1-c1ccc(NCC2COCCO2)nn1 (stereo unspecified)	9.3
CN(C)Cc1cccc(-c2cccnc2C(=O)NCc2ccccn2)c1	5.39
CN1CCN(C2CCN(Cc3noc(C(C)(C)C)n3)CC2)C1=O	17.1
O=C(CCc1nccs1)N1CCN(c2ccccc2F)CC1	-9.42
Cc1cnn(CC2CCCCN2C(=O)c2cccc(C(N)=O)c2)c1 (stereo unspecified)	-0.775
Cc1c(C(=O)N2CCN(C)CC2)n(C)c2ccc(Cl)cc12	-2.46
CCc1cc(N(C)Cc2ccno2)n2nc(C)c(C)c2n1	1.35
Cc1nnc2n1CCN(C(=O)c1cc(Cl)c(Br)[nH]1)C2	-4.31
CC(=O)c1ccc(-n2c(C)cn(CCC(=O)NC(N)=O)c2=O)cc1	14.3
c1ccc(OCC2C[C@@H]3[C@@H](C2)OCCN3Cc2ccoc2)nc1 (stereo partly specified)	-0.514
Cc1ccc(CNc2cc3[nH]c(O)nc3cc2C)cc1	22.2
N#CC1(NC(=O)c2ccc(-c3nc(C4CC4)n[nH]3)cc2)CCSC1 (stereo unspecified)	4.39
